A1 apoptosis 2 – compounds inhibiting A1, read as caspase activation; caspase activation, % (concentration not given with the values); 24,000 tested, under 10 active; MEF A1-2A-BIM cells, caspase-Glo luminescence, 3 h; percent of clofoctol response, DMSO zero; in the data active = caspase activation above about 5.9%; inconclusive = no clear call, values can overlap the other calls; inactive = below about 2.2%
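Material: A1-2A-BIM-expressing MEF cells. Buffer or medium: RPMI-1640 plus 10% FBS. Incubation: cells settled overnight, compound exposure 3 h at 37 °C, 5% CO2. Signal: Caspase-Glo 3/7 luminescence, 1 h at room temperature.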
INS-1E ATP HTS – rescue of cytokine-induced death in INS-1E beta cells | INS-1E cytokine-induced death, ATP luminescence, 48 h; normalised: neutral wells 0, positive control 100 | protection from cytokine-induced ATP loss, % at 10 µM | 0.1% of 20,000 active | AID 488910;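 active = mean replicate protection from cytokine-induced ATP loss at least 50% and at least 75% of replicates each reaching 50%; inconclusive = meets only one of the two criteria, mean or replicate share; inactive = fails both the mean and replicate share criteria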
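Test system: INS-1E rat cells | Quantity: 8000 cells per well | Medium: Phenol-red-free RPMI with 5% fetal bovine serum | Reagent: Cytokine cocktail of IFN-γ, TNF-α and IL-1β | Doses: One compound concentration, pin transfer | Timing: 48 h co-treatment, 10 min post-lysis read | Technique: Luminescent ATP assay (CellTiter-Glo)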
T cruzi HTS – inhibitors of intracellular Trypanosoma cruzi. activity score (inhibition), % at 5.01 µM. intracellular Trypanosoma cruzi in host cells, plate reader. 4.9% of 22,000 active. AID 651903; in the data active = activity score above about 55%; inconclusive = no clear call, values can overlap the other calls;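 also: parasites and compound incubated about four days before reading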
Numbers stand for hits; i = inactive; ? = inconclusive; nt = no result shown. Many of the other results were omitted from the sample, so hits are more common in it than they were.

SMILES	A1 apoptosis 2	INS-1E ATP HTS	T cruzi HTS
CO[C@H]1O[C@H](CO)[C@@H](OC(=O)Nc2cccc(F)c2)[C@H](OC(=O)Nc2ccc3c(c2)OCO3)[C@@H]1OC(=O)Nc1ccc2c(c1)OCO2	i	nt	nt
C[C@H]1CN([C@@H](C)CO)C(=O)c2cccc(NS(=O)(=O)c3ccc(F)cc3)c2O[C@@H]1CN(C)S(=O)(=O)c1cn(C)cn1	nt	i	i
COc1ccc(NC(=O)Nc2ccc3c(c2)C(=O)N([C@H](C)CO)C[C@H](C)[C@H](CN(C)Cc2ccc(Cl)c(Cl)c2)OCCCC[C@H](C)O3)cc1	i	nt	nt
C[C@H]1CN([C@@H](C)CO)C(=O)c2cc(NS(=O)(=O)c3cccs3)ccc2O[C@H]1CN(C)S(=O)(=O)c1cccs1	nt	nt	i
C[C@H]1CN([C@@H](C)CO)C(=O)c2cc(NS(=O)(=O)c3cccs3)ccc2O[C@H]1CN(C)Cc1ccncc1	i	i	i
C[C@H](CO)N1C[C@H](C)[C@H](CN(C)Cc2ccc(Oc3ccccc3)cc2)Oc2ccc(NC(=O)Nc3ccc(C(F)(F)F)cc3)cc2CC1=O	i	i	64
C[C@@H]1CN([C@H](C)CO)C(=O)Cc2cc(NC(=O)Nc3ccc4c(c3)OCO4)ccc2O[C@@H]1CN(C)Cc1ccccc1	nt	i	i
COc1ccc(/C=N/NC(=O)CCCCCCC(=O)Nc2ccccc2O)cc1OC	i	i	i
O=C(CCCCC(=O)N/N=C/c1cccc(Oc2ccccc2)c1)NO	i	79	i
COc1ccc(S(=O)(=O)Nc2ccc3c(c2)C(=O)N([C@@H](C)CO)C[C@@H](C)[C@H](CN(C)S(=O)(=O)c2c(C)noc2C)OCCCC[C@@H](C)O3)cc1	i	nt	nt
Cc1noc(C)c1S(=O)(=O)Nc1ccc2c(c1)C(=O)N([C@H](C)CO)C[C@@H](C)[C@H](CN(C)Cc1ccc(C(=O)Nc3ccccc3N)cc1)O2	i	i	i
O=C(CCCCCCC(=O)Nc1ccccc1O)N/N=C/c1ccc(Br)s1	i	i	i
C[C@H](CO)N1C[C@H](C)[C@@H](CN(C)Cc2ccncc2)Oc2ccc(NS(=O)(=O)c3cccs3)cc2C1=O	i	i	i
C[C@@H]1CN([C@@H](C)CO)C(=O)Cc2cc(NC(=O)C3CCCCC3)ccc2O[C@@H]1CN(C)Cc1ccc(C(F)(F)F)cc1	i	i	i
COc1ccc(NC(=O)Nc2ccc3c(c2)C(=O)N([C@@H](C)CO)C[C@H](C)[C@@H](CN(C)Cc2ccc(Cl)c(Cl)c2)OCCCC[C@@H](C)O3)cc1	i	nt	nt
C[C@@H]1CN([C@@H](C)CO)C(=O)c2cccc(NC(=O)C3CCCCC3)c2O[C@H]1CN(C)Cc1ccccc1	i	i	i
O=C/C=C/c1ccc(-c2ccccc2)cc1	i	nt	nt
C[C@@H]1CN([C@H](C)CO)C(=O)c2cc(NC(=O)Cc3cn(C)c4ccccc34)ccc2O[C@@H]1CN(C)C(=O)Nc1ccc(F)cc1	nt	i	i
C[C@@H]1CCCCO[C@@H](CN(C)CC2CCCCC2)[C@@H](C)CN([C@H](C)CO)C(=O)c2cc(NC(=O)Nc3ccc(F)cc3)ccc2O1	nt	i	71
C[C@H]1CN([C@@H](C)CO)C(=O)c2cccc(NC(=O)c3ccc(-c4nccs4)cc3)c2O[C@H]1CN(C)Cc1ccc(-c2ccccc2)cc1	nt	i	66
COc1cccc(S(=O)(=O)N(C)C[C@@H]2Oc3ncc(-c4cc5ccccc5o4)cc3C(=O)N([C@H](C)CO)C[C@@H]2C)c1	nt	nt	i
Cc1noc(C)c1NC(=O)Nc1cccc2c1O[C@H](CN(C)C(=O)Nc1ccc(C(F)(F)F)cc1)[C@H](C)CN([C@@H](C)CO)C2=O	nt	i	i
C[C@H](CO)N1C[C@H](C)[C@H](CN(C)Cc2ccc(Cl)c(Cl)c2)Oc2c(NC(=O)C3CCCCC3)cccc2C1=O	nt	i	i
C[C@@H]1CCCCO[C@@H](CN(C)C(=O)Cc2ccccc2)[C@@H](C)CN([C@H](C)CO)C(=O)c2cc(NC(=O)CCC(F)(F)F)ccc2O1	nt	i	i
C[C@H](CO)N1C[C@H](C)[C@H](CN(C)S(=O)(=O)c2cccc(F)c2)Oc2ncc(-c3cccc(C(F)(F)F)c3)cc2C1=O	nt	nt	59
SMILES	A1 apoptosis 2	INS-1E ATP HTS	T cruzi HTS
C[C@@H]1CN([C@H](C)CO)C(=O)Cc2cc(NS(=O)(=O)c3ccc(Cl)cc3)ccc2O[C@H]1CN(C)CC1CCCCC1	i	i	65
C[C@H](CO)N1C[C@H](C)[C@@H](CN(C)Cc2ccccc2)Oc2c(NC(=O)c3ccc(-c4nccs4)cc3)cccc2C1=O	nt	i	i
C[C@@H]1CCCCO[C@@H](CN(C)C(=O)Nc2ccc(C(F)(F)F)cc2)[C@@H](C)CN([C@H](C)CO)C(=O)c2cc(NS(=O)(=O)c3ccc(Cl)cc3)ccc2O1	nt	i	72
C[C@H](CO)N1C[C@H](C)[C@H](CN(C)CC2CCCCC2)Oc2c(NC(=O)CCCCCC(=O)Nc3ccccc3N)cccc2C1=O	i	i	i
O=C(O)CCCCCC(=O)N/N=C/c1ccccc1Cl	i	i	i
C[C@@H]1CN([C@@H](C)CO)C(=O)Cc2cc(NC(=O)Nc3ccc(C(F)(F)F)cc3)ccc2O[C@@H]1CN(C)Cc1ccncc1	i	i	69.4
Cc1cccc(CN(C)C[C@@H]2OCc3cn(nn3)CCCC(=O)N([C@H](C)CO)C[C@H]2C)c1	i	i	i
C[C@@H]1CN([C@H](C)CO)C(=O)c2cc(NC(=O)Nc3ccc4c(c3)OCO4)ccc2O[C@H]1CN(C)Cc1ccc(C(F)(F)F)cc1	i	nt	i
C[C@@H]1CCCCO[C@@H](CN(C)Cc2ccc(Cl)c(Cl)c2)[C@@H](C)CN([C@H](C)CO)C(=O)c2cc(NC(=O)NC3CCCCC3)ccc2O1	i	i	66
C[C@H](CO)N1C[C@H](C)[C@@H](CN(C)Cc2ccc(Oc3ccccc3)cc2)Oc2c(NC(=O)c3ccc(-c4nccs4)cc3)cccc2C1=O	i	i	67
C[C@@H]1CN([C@@H](C)CO)C(=O)Cc2cc(NC(=O)Nc3ccc(C(F)(F)F)cc3)ccc2O[C@@H]1CN(C)Cc1ccc(C(=O)Nc2ccccc2N)cc1	nt	i	84
Cc1ccc(S(=O)(=O)Nc2ccc3c(c2)C(=O)N([C@H](C)CO)C[C@H](C)[C@@H](CN(C)Cc2ccc(Cl)c(Cl)c2)O3)cc1	nt	i	i
COc1ccc(S(=O)(=O)N(C)C[C@@H]2Oc3c(NC(=O)c4nc5ccccc5s4)cccc3C(=O)N([C@H](C)CO)C[C@@H]2C)cc1	i	i	70
C[C@H]1CN([C@@H](C)CO)C(=O)c2cccc(NC(=O)c3nc4ccccc4s3)c2O[C@@H]1CN(C)S(=O)(=O)c1ccc(F)cc1	i	i	67
C[C@H]1CN([C@@H](C)CO)C(=O)c2cc(NC(=O)Nc3cccc4ccccc34)ccc2O[C@@H]1CN(C)Cc1ccc2c(c1)OCO2	i	i	i
COc1ccc(S(=O)(=O)Nc2ccc3c(c2)CC(=O)N([C@H](C)CO)C[C@@H](C)[C@@H](CN(C)S(=O)(=O)c2ccc(Cl)cc2)O3)cc1	i	i	60
COc1ccc([Si](C)(C)[C@@H]2[C@@H](CCO)O[C@]3(C(=O)N(Cc4cccc(NC(=O)[C@H](C)O)c4)c4ccccc43)[C@H]2C)cc1	i	nt	nt

Assay outcomes: PubChem, Broad Institute
